# How the values were obtained:
# [1] = target: Human immunodeficiency virus type 1 protease (Human immunodeficiency virus 1, UniProt Q72874); test: Inhibitory activity against HIV-1 protease.
# Outline: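 IC50 against HIV-1 proteinase, from duplicate determinations at each inhibitor concentration, with mean values used for analysis. Results were standardized against a control run in every assay.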
# [2] = test system: MT4; test: Inhibition of cytopathic effect of HIV-1 in MT-4 cells; assay type: functional, cell-based; settings: Homo sapiens
SMILES,IC50 [1] [nM],EC50 [2] [nM]
CC1(C)S[C@H]([C@H](NC(=O)Cc2ccccc2)C(=O)NCc2ccccc2)N[C@H]1C(=O)N[C@H](Cc1ccccc1)[C@H](O)CC(N)=O,82,> 100000
C[C@H](Cc1ccccc1)NC(=O)[C@@H]1N[C@@H]([C@H](NC(=O)Cc2ccccc2)C(=O)NCc2ccccc2)SC1(C)C,> 180000,
CC(C)[C@H](CO)NC(=O)[C@@H]1N[C@@H]([C@H](NC(=O)Cc2ccccc2)C(=O)NCc2ccccc2)SC1(C)C,> 4700,
CC1(C)S[C@H]([C@H](NC(=O)Cc2ccccc2)C(=O)NCc2ccccc2)N[C@H]1C(=O)N[C@H](Cc1ccccc1)[C@H](O)CC(=O)NCc1ccccc1,4.6,4700
CC(C)CNC(=O)C[C@@H](O)[C@@H](Cc1ccccc1)NC(=O)[C@@H]1N[C@@H]([C@H](NC(=O)Cc2ccccc2)C(=O)NCc2ccccc2)SC1(C)C,69,> 150000
CC1(C)S[C@H]([C@H](NC(=O)Cc2ccccc2)C(=O)NCc2ccccc2)N[C@H]1C(=O)N[C@H](Cc1ccccc1)[C@H](O)CC(=O)N[C@@H](CO)c1ccccc1,190,> 100000
C[C@H](CO)NC(=O)[C@@H]1N[C@@H]([C@H](NC(=O)Cc2ccccc2)C(=O)NCc2ccccc2)SC1(C)C,> 20000,
CC(C)C[C@H](CO)NC(=O)[C@@H]1N[C@@H]([C@H](NC(=O)Cc2ccccc2)C(=O)NCc2ccccc2)SC1(C)C,> 4600,
CC1(C)S[C@H]([C@H](NC(=O)Cc2ccccc2)C(=O)NCc2ccccc2)N[C@H]1C(=O)NCCO,180000,
CCCCC(CO)NC(=O)[C@@H]1N[C@@H]([C@H](NC(=O)Cc2ccccc2)C(=O)NCc2ccccc2)SC1(C)C (some centres not stated) [listing 1 of 2 here],> 4600,
CCC(C)C(CO)NC(=O)[C@@H]1N[C@@H]([C@H](NC(=O)Cc2ccccc2)C(=O)NCc2ccccc2)SC1(C)C (some centres not stated),> 540,
CC1(C)S[C@H]([C@H](NC(=O)Cc2ccccc2)C(=O)NCc2ccccc2)N[C@H]1C(=O)N[C@H](Cc1ccccc1)[C@H](O)CC(=O)N[C@H](CO)c1ccccc1,170,10600
CC1(C)S[C@H]([C@H](NC(=O)Cc2ccccc2)C(=O)NCc2ccccc2)N[C@H]1C(=O)N[C@H](Cc1ccccc1)[C@@H](O)CC(=O)NCc1ccccc1,2900,
CC1(C)S[C@H]([C@H](NC(=O)Cc2ccccc2)C(=O)NCc2ccccc2)N[C@H]1C(=O)N[C@H](Cc1ccccc1)C(O)CNC(=O)Cc1ccccc1 (some centres not stated),53,> 100000
CC(C)CNC(=O)C[C@H](O)[C@@H](Cc1ccccc1)NC(=O)[C@@H]1N[C@@H]([C@H](NC(=O)Cc2ccccc2)C(=O)NCc2ccccc2)SC1(C)C,2800,
CC1(C)S[C@H]([C@H](NC(=O)Cc2ccccc2)C(=O)NCc2ccccc2)N[C@H]1C(=O)NCC(O)CNC(=O)[C@@H]1N[C@@H]([C@H](NC(=O)Cc2ccccc2)C(=O)NCc2ccccc2)SC1(C)C,5,2600

SMILES,IC50 [1] [nM],EC50 [2] [nM]
CC1(C)S[C@H]([C@H](NC(=O)Cc2ccccc2)C(=O)NCc2ccccc2)N[C@H]1C(=O)N[C@H](Cc1ccccc1)[C@H](O)CC(=O)N[C@H](CO)Cc1ccccc1,220,> 100000
CC1(C)S[C@H]([C@H](NC(=O)Cc2ccccc2)C(=O)NCc2ccccc2)N[C@H]1C(=O)N[C@H](Cc1ccccc1)[C@H](O)CC(=O)N[C@@H](CO)Cc1ccccc1,170,> 100000
CC1(C)S[C@H]([C@H](NC(=O)Cc2ccccc2)C(=O)NCc2ccccc2)N[C@H]1C(=O)N[C@@H](CO)Cc1ccccc1,150,
CC1(C)S[C@H]([C@H](NC(=O)Cc2ccccc2)C(=O)NCc2ccccc2)N[C@H]1C(=O)N[C@H](CO)Cc1ccccc1,> 170000,
CC1(C)S[C@H]([C@H](NC(=O)Cc2ccccc2)C(=O)NCc2ccccc2)N[C@H]1C(=O)NCCCNC(=O)[C@@H]1N[C@@H]([C@H](NC(=O)Cc2ccccc2)C(=O)NCc2ccccc2)SC1(C)C,540,
CC1(C)S[C@H]([C@H](NC(=O)Cc2ccccc2)C(=O)NCc2ccccc2)N[C@H]1C(=O)N[C@H](CO)CCc1ccccc1,26000,
CCCCC(CO)NC(=O)[C@@H]1N[C@@H]([C@H](NC(=O)Cc2ccccc2)C(=O)NCc2ccccc2)SC1(C)C (some centres not stated) [listing 2 of 2 here],250,
CC1(C)S[C@H]([C@H](NC(=O)Cc2ccccc2)C(=O)NCc2ccccc2)N[C@H]1C(=O)N[C@H](Cc1ccccc1)[C@@H](O)CC(N)=O,1900,
C[C@@H](Cc1ccccc1)NC(=O)[C@@H]1N[C@@H]([C@H](NC(=O)Cc2ccccc2)C(=O)NCc2ccccc2)SC1(C)C,> 180000,
CC1(C)S[C@H]([C@H](NC(=O)Cc2ccccc2)C(=O)NCc2ccccc2)N[C@H]1C(=O)N[C@H](Cc1ccccc1)[C@H](O)CC(=O)NCCCO,54,5700
CC1(C)S[C@H]([C@H](NC(=O)Cc2ccccc2)C(=O)NCc2ccccc2)N[C@H]1C(=O)N[C@H](Cc1ccccc1)[C@H](O)CC(=O)NCC(O)CO (some centres not stated),95,40000
CC1(C)S[C@H]([C@H](NC(=O)Cc2ccccc2)C(=O)NCc2ccccc2)N[C@H]1C(=O)N[C@H](Cc1ccccc1)[C@H](O)CC(=O)NCCO,1100,
CC1(C)S[C@H]([C@H](NC(=O)Cc2ccccc2)C(=O)NCc2ccccc2)N[C@H]1C(=O)N[C@@H](CO)CCc1ccccc1,25000,
CC1(C)S[C@H]([C@H](NC(=O)Cc2ccccc2)C(=O)NCc2ccccc2)N[C@H]1C(=O)N[C@H](Cc1ccccc1)[C@H](O)CC(=O)NCCc1ncc[nH]1,300,
CC1(C)S[C@H]([C@H](NC(=O)Cc2ccccc2)C(=O)NCc2ccccc2)N[C@H]1C(N)=O,> 230000,
